In ChEMBL document CHEMBL1127590 (J Med Chem, 1994):

Columns and labels:
[1] = biological target: T1, 3-oxo-5-alpha-steroid 4-dehydrogenase 1 (Homo sapiens, UniProt P18405); test: In vitro inhibitory activity against human type 1 5-alpha reductase
T1 sequence (P18405 whole entry): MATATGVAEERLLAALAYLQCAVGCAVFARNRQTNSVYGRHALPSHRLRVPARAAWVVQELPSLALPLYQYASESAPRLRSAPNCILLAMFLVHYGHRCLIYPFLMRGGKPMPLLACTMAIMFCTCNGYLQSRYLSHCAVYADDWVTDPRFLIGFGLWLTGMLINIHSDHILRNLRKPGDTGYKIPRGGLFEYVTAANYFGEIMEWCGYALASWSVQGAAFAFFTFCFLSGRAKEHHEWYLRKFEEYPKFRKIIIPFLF
Summary of the method: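 Used microsomes from baculovirus-infected SF-9 cells expressing recombinant human type 1 5AR, at final enzyme 0.05–5 nM. Buffer at pH 7 and 37 °C contained an NADPH-regenerating system. Inhibitor was preincubated 10 min before adding 100 nM [3H]testosterone.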

[2] = In vitro inhibitory activity against human adrenal 3-beta hydroxy-delta 5-teroid isomerase
Summary of the method: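 Microsomes were prepared from human adrenal tissue by homogenization and differential centrifugation. Inhibitor in 50% DMSO was preincubated 10 min at 37 °C in 100 mM potassium phosphate pH 7.5 with 1 mM NAD+. The reaction was started with 100 nM [3H]DHEA and quenched in ethanol after 15 min. DHEA-to-androstenedione conversion was measured by radio-HPLC.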

[3] = biological target: T2, 3-oxo-5-alpha-steroid 4-dehydrogenase 2 (Homo sapiens, UniProt P31213); test: In vitro inhibitory activity against human type 2 5-alpha reductase
T2 sequence (P31213 whole entry): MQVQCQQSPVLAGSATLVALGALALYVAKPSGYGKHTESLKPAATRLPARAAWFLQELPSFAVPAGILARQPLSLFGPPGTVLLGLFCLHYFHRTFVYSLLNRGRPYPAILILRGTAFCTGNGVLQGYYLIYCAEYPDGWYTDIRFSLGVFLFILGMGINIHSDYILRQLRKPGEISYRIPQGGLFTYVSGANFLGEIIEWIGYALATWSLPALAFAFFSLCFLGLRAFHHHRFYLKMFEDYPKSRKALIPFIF

Rattus norvegicus = test: In vivo inhibition of T stimulated prostate growth in rats was reported after oral administration at a dose 10 mg/kg/day; type: functional, Prostate gland
Summary of the method: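 Rats were castrated, and 7 days later dosed orally once daily for 7 days at 10 mg/kg/day in 1 part cremophor:2 parts saline:0.5% Tween 80 (8 rats/group). Testosterone (40 μg/kg sc in corn oil) was given 4 h after each dose. Ventral prostates were weighed on day 8. Weight reduction was expressed as a percent of the finasteride reduction versus T-treated vehicle controls.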

SMILES | Ki [1] [nM] | Ki [2] [nM] | IC50 [3] [nM] | Reduction (Rattus norvegicus) [%]
CCN(CC)C(=O)[C@H]1CCC2C3CN(C)C4=CC(=O)C5CC5[C@]4(C)C3CC[C@@]21C (stereo partly specified) | 10000 | 10 | – | –
CCN(CC)C(=O)[C@H]1CCC2C3CNC4=CC(=O)C=C[C@]4(C)C3CC[C@@]21C (stereo partly specified) | 5800 | 80 | 3.5 | –
CC1=C2N(C)CC3C(CC[C@@]4(C)C3CC[C@@H]4C(=O)NC34CC5CC(CC(C5)C3)C4)[C@@]2(C)CCC1=O (stereo partly specified) | 6.2 | 18 | 0.4 | –
CN1CC2C(CC[C@@]3(C)C2CC[C@@H]3C(=O)NC23CC4CC(CC(C4)C2)C3)[C@@]2(C)CCC(=O)C(Br)=C12 (stereo partly specified) | 8.6 | 8.3 | 1.7 | –
C[C@]12CCC(=O)C(Br)=C1NCC1C2CC[C@@]2(C)C1CC[C@@H]2C(=O)NC12CC3CC(CC(C3)C1)C2 (stereo partly specified) | 4.5 | 13 | < 0.1 | –
CC(C)(C)NC(=O)[C@H]1CC[C@H]2[C@@H]3CC=C4C=C(C(=O)O)CC[C@]4(C)[C@H]3CC[C@]12C [EPRISTERIDE] | 1600 | 160 | 0.18 | –
CCN(CC)C(=O)[C@H]1CCC2C3CNC4=C(C)C(=O)C=C[C@]4(C)C3CC[C@@]21C (stereo partly specified) | 280 | 91 | 8.1 | –
CCN(CC)C(=O)[C@H]1CC[C@H]2[C@@H]3CC[C@H]4N(C)C(=O)CC[C@]4(C)[C@H]3CC[C@]12C | 5 | 20 | 0.23 | –
CCN(CC)C(=O)[C@H]1CCC2C3CN(CC)C4=CC(=O)CC[C@]4(C)C3CC[C@@]21C (stereo partly specified) | 1300 | 49 | – | –
CN1CC2C(CC[C@@]3(C)C2CC[C@@H]3C(=O)NC(C)(C)C)[C@@]2(C)C=CC(=O)C=C12 (stereo partly specified) | 1400 | 62 | 6.7 | –
CCN(CC)C(=O)[C@H]1CCC2C3CNC4=C(I)C(=O)CC[C@]4(C)C3CC[C@@]21C (stereo partly specified) | 690 | 15 | – | –
CCN(CC)C(=O)[C@H]1CCC2C3CNC4=C(CN(C)C)C(=O)CC[C@]4(C)C3CC[C@@]21C (stereo partly specified) | 10000 | 1200 | 170 | –
CCN(CC)C(=O)[C@H]1CCC2C3CNC4=C(C)C(=O)CC[C@]4(C)C3CC[C@@]21C (stereo partly specified) | 40 | 18 | – | 0
CCN(CC)C(=O)[C@H]1CCC2C3CN(C)C4=C(C)C(=O)CC[C@]4(C)C3CC[C@@]21C (stereo partly specified) | 82 | 11 | – | –
CCN(CC)C(=O)[C@H]1CCC2C3CN(C)C4=CC(=O)C=C[C@]4(C)C3CC[C@@]21C (stereo partly specified) | 1300 | 22 | 5.7 | –
CCN(CC)C(=O)[C@H]1CCC2C3CN=C4C=C(O)C5CC5[C@]4(C)C3CC[C@@]21C (stereo partly specified) | 14000 | 95 | 1.8 | –

SMILES | Ki [1] [nM] | Ki [2] [nM] | IC50 [3] [nM] | Reduction (Rattus norvegicus) [%]
CCN(CC)C(=O)[C@H]1CCC2C3CNC4=C(Cl)C(=O)CC[C@]4(C)C3CC[C@@]21C (stereo partly specified) | 51 | 27 | – | –
CC(C)(C)NC(=O)[C@H]1CCC2C3CNC4=CC(=O)C=C[C@]4(C)C3CC[C@@]21C (stereo partly specified) | 2400 | 2200 | 1.8 | –
CCCN1CC2C(CC[C@@]3(C)C2CC[C@@H]3C(=O)NC(c2ccccc2)c2ccccc2)[C@@]2(C)C=CC(=O)C=C12 (stereo partly specified) | 340 | 180 | 1.3 | –
CCN(CC)C(=O)[C@H]1CCC2C3CNC4=C(Br)C(=O)CC[C@]4(C)C3CC[C@@]21C (stereo partly specified) | 97 | 13 | 2.1 | –
CCCCN1CC2C(CC[C@@]3(C)C2CC[C@@H]3C(=O)N(CC)CC)[C@@]2(C)CCC(=O)C=C12 (stereo partly specified) | 7800 | 3600 | – | –
CCN(CC)C(=O)[C@H]1CCC2C3CN(C(C)=O)C4=CC(=O)CC[C@]4(C)C3CC[C@@]21C (stereo partly specified) | 40000 | 34000 | 3000 | –
CCN(CC)C(=O)[C@H]1CCC2C3CN(C(C)C)C4=CC(=O)CC[C@]4(C)C3CC[C@@]21C (stereo partly specified) | 3400 | 1100 | 4.9 | –
CCN(CC)C(=O)[C@H]1CCC2C3CN(C#N)C4=CC(=O)CC[C@]4(C)C3CC[C@@]21C (stereo partly specified) | 8300 | 1500 | 42 | –
CC(C)(C)NC(=O)[C@H]1CCC2C3CN=C4C=C(O)C5CC5[C@]4(C)C3CC[C@@]21C (stereo partly specified) | 49000 | 300 | 4.4 | –
CCN(CC)C(=O)[C@H]1CCC2C3CN(CC(=O)O)C4=CC(=O)CC[C@]4(C)C3CC[C@@]21C (stereo partly specified) | 10000 | 180 | 1500 | –
CCC1=C2NCC3C(CC[C@@]4(C)C3CC[C@@H]4C(=O)N(CC)CC)[C@@]2(C)CCC1=O (stereo partly specified) | 4100 | 47 | 180 | –
CCCCCCN1CC2C(CC[C@@]3(C)C2CC[C@@H]3C(=O)N(CC)CC)[C@@]2(C)CCC(=O)C=C12 (stereo partly specified) | 5900 | 11000 | – | –
CN1CC2C(CC[C@@]3(C)C2CC[C@@H]3C(=O)NC23CC4CC(CC(C4)C2)C3)[C@@]2(C)C=CC(=O)C=C12 (stereo partly specified) | 280 | 62 | 0.3 | –
CC1=C2N(C)CC3C(CC[C@@]4(C)C3CC[C@@H]4C(=O)NC(C)(C)C)[C@@]2(C)CCC1=O (stereo partly specified) | 60 | 23 | – | –
CCCN1CC2C(CC[C@@]3(C)C2CC[C@@H]3C(=O)N(CC)CC)[C@@]2(C)CCC(=O)C=C12 (stereo partly specified) | 24000 | 520 | – | –

Now from value to compound, other results behind:

Ki [1] [nM] | Ki [2] [nM] | IC50 [3] [nM] | SMILES | Reduction (Rattus norvegicus) [%]
38 | 62 | – | CC(C)(C)N(O)C(=O)[C@H]1CCC2C3CNC4=CC(=O)CC[C@]4(C)C3CC[C@@]21C (stereo partly specified) | –
– | 220 | – | C[C@]12CCC(=O)C=C1NCC1C2CC[C@@]2(C)C1CC[C@@H]2C(=O)N1CCNCC1 (stereo partly specified) | –
– | 50 | – | CON(C)C(=O)[C@H]1CCC2C3CNC4=CC(=O)CC[C@]4(C)C3CC[C@@]21C (stereo partly specified) | –
6.9 | 180 | < 0.1 | C[C@]12CC[C@H]3[C@@H](CNC4=CC(=O)CC[C@@]43C)[C@@H]1CC[C@@H]2C(=O)OC1[C@H]2C[C@@H]3C[C@@H](C[C@H]1C3)C2 (stereo partly specified) | –
– | 100 | < 0.1 | C[C@]12CCC(=O)C=C1NCC1C2CC[C@@]2(C)C1CC[C@@H]2C(=O)NC(c1ccccc1)(c1ccccc1)c1ccccc1 (stereo partly specified) | –
– | 160 | – | C[C@]12CCC(=O)C=C1NCC1C2CC[C@@]2(C)C1CC[C@@H]2C(=O)NN(c1ccccc1)c1ccccc1 (stereo partly specified) | –
– | 10 | < 0.1 | CC(C)CC(=O)[C@H]1CCC2C3CNC4=CC(=O)CC[C@]4(C)C3CC[C@@]21C (stereo partly specified) | –
3.2 | 2.3 | – | CC(C)CC(=O)[C@H]1CCC2C3CNC4=C(Br)C(=O)CC[C@]4(C)C3CC[C@@]21C (stereo partly specified) | –
– | 31 | – | C[C@]12CCC(=O)C=C1NCC1C2CC[C@@]2(C)C1CC[C@@H]2C(=O)N1CCSCC1 (stereo partly specified) | –
10000 | 16000 | – | CCN(CC)C(=O)[C@H]1CCC2C3CN(Cc4ccccc4)C4=CC(=O)CC[C@]4(C)C3CC[C@@]21C (stereo partly specified) | –
1000 | 1500 | 3.8 | CCN(CC)C(=O)[C@H]1CCC2C3CCNC4=CC(=O)CC[C@]4(C)C3CC[C@@]21C (stereo partly specified) | –
280 | 1900 | 0.5 | CC(C)c1cc(C(C)C)c(C(=O)[C@H]2CCC3C4CNC5=CC(=O)CC[C@]5(C)C4CC[C@@]32C)c(C(C)C)c1 (stereo partly specified) | –
12 | 11 | – | CCCC(=O)[C@H]1CCC2C3CNC4=CC(=O)CC[C@]4(C)C3CC[C@@]21C (stereo partly specified) | –
– | 150 | – | CC(C)(C)NC(=O)[C@H]1CCC2C3CNC4=CC(=O)CC[C@]4(C)C3CC[C@@]21C (stereo partly specified) | –
– | 4000 | – | C[C@]12CCC(=O)C=C1NCC1C2CC[C@@]2(C)C1CC[C@@H]2C(=O)NC(C1CCCCC1)C1CCCCC1 (stereo partly specified) | –
1 | 7.5 | < 0.1 | CCCCCCCCC(=O)[C@H]1CCC2C3CNC4=CC(=O)CC[C@]4(C)C3CC[C@@]21C (stereo partly specified) | –
85 | 110 | – | C[C@]12CCC(=O)C=C1NCC1C2CC[C@@]2(C)C1CC[C@@H]2C(=O)N1CCCCC1 (stereo partly specified) | –
4 | 16 | < 0.1 | C[C@]12CCC(=O)C=C1NCC1C2CC[C@@]2(C)C1CC[C@@H]2C(=O)CC1CCCCC1 (stereo partly specified) | –
39 | 11 | < 0.1 | C[C@]12CCC(=O)C=C1NCC1C2CC[C@@]2(C)C1CC[C@@H]2C(=O)c1c(F)cccc1F (stereo partly specified) | –
15 | 7.8 | < 0.1 | C[C@]12CCC(=O)C=C1NCC1C2CC[C@@]2(C)C1CC[C@@H]2C(=O)c1cccc2ccccc12 (stereo partly specified) | –
– | 12 | – | COC(=O)[C@H]1CCC2C3CNC4=CC(=O)CC[C@]4(C)C3CC[C@@]21C (stereo partly specified) | –
3500 | 510 | 3.4 | CCN(CC)C(=O)[C@H]1CCC2C3CNC4=CC(=O)C(C)C[C@]4(C)C3CC[C@@]21C (stereo partly specified) | –
– | 60 | – | CCN(CC)C(=O)[C@H]1CCC2C3CNC4=CC(=O)CC[C@]4(C)C3CC[C@@]21C (stereo partly specified) | –
– | 190 | – | C[C@]12CCC(=O)C=C1NCC1C2CC[C@@]2(C)C1CC[C@@H]2C(=O)N1CCOCC1 (stereo partly specified) | –
